Source: publication PMC4467529 (Bioorganic & medicinal chemistry, 2015)
“Also recorded” adds a separate entry of the source.

What was measured:
[1] = In vitro cytotoxicity, Neutral Red assay; type: cell-based; details: pig, LLC-PK11 pig kidney epithelial cells
How it was run: (§1)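 Cells were kept in RPMI-1640 with 10% bovine calf serum and amikacin 60 mg/L at 37 °C, 5% CO₂. They were seeded at 25,000 cells/well and grown 24 h, then exposed 48 h to test compound diluted in serum-free medium, tested up to 25 μg/ml. Viability was read by Neutral Red, as % decrease versus vehicle. IC50 came from dose curves, in triplicate, with doxorubicin as reference.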

[2] = In vitro cytotoxicity, Neutral Red assay; type: cell-based; details: African green monkey, Vero cells (kidney fibroblasts)
How it was run: as §1

[3] = In vitro cytotoxicity, Neutral Red assay; type: cell-based; details: human, SK-OV-3 ovary carcinoma cells
How it was run: (§2)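 Cells grown in RPMI-1640 with 10% bovine calf serum and amikacin (60 mg/L), 37°C, 5% CO₂, 95% humidity. Seeded at 25,000 cells/well, grown 24 h. Test samples diluted in serum-free medium, exposure 48 h. Viable cells counted by Neutral Red uptake; % viability loss against vehicle control. IC50 from dose curves, triplicate, means reported.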

[4] = In vitro cytotoxicity, Neutral Red assay; type: cell-based; details: human, KB oral epidermal carcinoma cells
How it was run: as §2

[5] = In vitro cytotoxicity, Neutral Red assay; type: cell-based; details: human, SK-MEL malignant melanoma cells
How it was run: as §1

rat paw edema = assay: Carrageenan-induced rat paw edema assay; type: in vivo; details: for in vivo anti-inflammatory activity (in words): rat paw edema, compared to ketorolac; for Edema thickness ±SEM, 1h / Edema thickness ±SEM, 2h / Edema thickness ±SEM, 3h / Edema thickness ±SEM, 4h: rat, 30 mg/kg intraperitoneally; for Edema thickness ±SEM, 1h: 1h after induction; for Edema thickness ±SEM, 2h: 2h after induction; for Edema thickness ±SEM, 3h: 3h after induction; for Edema thickness ±SEM, 4h: 4h after induction
How it was run: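 Adult albino rats of both sexes (120–150 g), pre-hydrated with 3 ml water by gavage, in groups of five. Test compound or ketorolac tromethamine was suspended in distilled water with a few drops of Tween 80 and given i.p. 1 h before 1% carrageenan s.c. into the right hind subplantar paw. Controls got saline/Tween 80.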

| SMILES | IC50 at 48 h [1] [µg/mL] | IC50 at 48 h [2] [µg/mL] | IC50 at 48 h [3] [µg/mL] | IC50 at 48 h [4] [µg/mL] | IC50 at 48 h [5] [µg/mL] | in vivo anti-inflammatory activity (in words) (rat paw edema) | Edema thickness ±SEM, 1h (rat paw edema) | Edema thickness ±SEM, 2h (rat paw edema) | Edema thickness ±SEM, 3h (rat paw edema) | Edema thickness ±SEM, 4h (rat paw edema) |
| --- | --- | --- | --- | --- | --- | --- | --- | --- | --- | --- |
| O=c1sc2ccccc2n1CCCCCN1CCN(CCCCn2c(=O)sc3ccccc32)CC1 [Compound 5p, 3-(5-(4-(4-(2-oxobenzo[d]thiazol-3(2H)-yl)butyl)piperazin-1-yl)pentyl)benzo[d]thiazol-2(3H)-one] | > 25 | > 25 | > 25 | > 25 |  |  |  |  |  |  |
| c1ccc2oc(SCCCCN3CCN(CCCCSc4nc5ccccc5o4)CC3)nc2c1 [Compound 8a, 1,4-bis(4-(benzo[d]oxazol-2-ylthio)butyl)piperazine] |  | > 25 | > 25 |  |  |  |  |  |  |  |
| O=c1sc2ccccc2n1CCCCCCN1CCN(CCCCCn2c(=O)sc3ccccc32)CC1 [Compound 5t, 3-(5-(4-(6-(2-oxobenzo[d]thiazol-3(2H)-yl)hexyl)piperazin-1-yl)pentyl)benzo[d]thiazol-2(3H)-one] | > 25 |  |  | > 25 | > 25 | significant anti-inflammatory and analgesic activity; also recorded: moderate activities compared to ketorolac | 93.01 ± 1.93 ×10^−2 mm | 91.57 ± 2.63 ×10^−2 mm | 109.24 ± 1.36 ×10^−2 mm | 127.34 ± 1.87 ×10^−2 mm |
| O=c1sc2ccccc2n1CCCCCN1CCN(CCCn2c(=O)sc3ccccc32)CC1 [Compound 5l, 3-(3-(4-(5-(2-oxobenzo[d]thiazol-3(2H)-yl)pentyl)piperazin-1-yl)propyl)benzo[d]thiazol-2(3H)-one] | > 25 | > 25 | > 25 | > 25 |  |  |  |  |  |  |
| O=c1sc2ccccc2n1CCCCCN1CCN(CCCCCn2c(=O)sc3ccccc32)CC1 [Compound 3h, 3,3′-(piperazine-1,4-diylbis(pentane-5,1-diyl))bis(benzo[d]thiazol-2(3H)-one)] | > 25 | > 25 |  | > 25 |  |  |  |  |  |  |
| O=c1oc2ccccc2n1CCCCCCN1CCN(CCCCCn2c(=O)oc3ccccc32)CC1 [Compound 5s, 3-(5-(4-(6-(2-oxobenzo[d]oxazol-3(2H)-yl)hexyl)piperazin-1-yl)pentyl)benzo[d]oxazol-2(3H)-one] | > 25 | > 25 | > 25 | > 25 |  |  |  |  |  |  |
| O=c1sc2ccccc2n1CCCCCCN1CCN(CCCCCCn2c(=O)sc3ccccc32)CC1 [Compound 3j, 3,3′-(piperazine-1,4-diylbis(hexane-6,1-diyl))bis(benzo[d]thiaazol-2(3H)-one)] | > 25 | > 25 |  |  | > 25 | significant anti-inflammatory and analgesic activity; also recorded: moderate activities compared to ketorolac | 95.50 ± 1.02 ×10^−2 mm | 97.24 ± 2.35 ×10^−2 mm | 101.6 ± 1.68 ×10^−2 mm | 123.5 ± 1.13 ×10^−2 mm |
| O=C(c1ccccc1)c1ccc2n1CCC2C(=O)O (stereo not shown) [Ketorolac, ketorolac tromethamine, reference compound] |  |  |  |  |  |  | 41.6 ± 2.02 ×10^−2 mm | 40.2 ± 2.82 ×10^−2 mm | 41.2 ± 2.06 ×10^−2 mm | 40.4 ± 1.52 ×10^−2 mm |
| O=c1sc2ccccc2n1CCCCCCN1CCN(CCCCn2c(=O)sc3ccccc32)CC1 [Compound 5r, 3-(6-(4-(4-(2-oxobenzo[d]thiazol-3(2H)-yl)butyl)piperazin-1-yl)hexyl)benzo[d]thiazol-2(3H)-one] | > 25 | > 25 | > 25 |  |  |  |  |  |  |  |
